“Also recorded” adds a separate entry of the source.

Data on 17 compounds can be found in publication PMC4796946 (Nature, 2015).

Series [1] concerns GPR65 mutant receptors (D153A, R187L, F242A, Y272A). Kind of series: cAMP reporter assay at GPR65 mutant receptors. The format is cell-based, human. The following applies: GPR65 R187L, F242A, Y272A. In outline:
(§1)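 GloSensor cAMP assay in HEK293-T cells co-transfected with receptor (wild-type or mutant) and GloSensor 7A, plated at 15,000 cells/well for at least 6 h. Cells were loaded with luciferin (4 mM, pH 8.4, 90 min, 37 °C), which was then removed. Test compound was added in NaOH-adjusted pH solutions (HBSS, 10 mM HEPES, 10 mM MES), 20 min at room temperature. Luminescence is given as RLU fold of buffer basal. Curves were fitted with a 4-parameter logistic; n≥3.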
A general note: A reporter such as luciferase makes a cellular process visible.

The target in series [2] is GPR65 mutant receptors (D153A, R187L, F242A, Y272A) (Homo sapiens, UniProt Q8IYL9, D153A). Briefly: cAMP reporter assay at GPR65 mutant receptors. The format is cell-based. The following applies: GPR65 D153A. In outline: as §1
GPR65 mutant receptors (D153A, R187L, F242A, Y272A) (Homo sapiens, UniProt Q8IYL9, D153A), sequence (Q8IYL9 whole entry D153A): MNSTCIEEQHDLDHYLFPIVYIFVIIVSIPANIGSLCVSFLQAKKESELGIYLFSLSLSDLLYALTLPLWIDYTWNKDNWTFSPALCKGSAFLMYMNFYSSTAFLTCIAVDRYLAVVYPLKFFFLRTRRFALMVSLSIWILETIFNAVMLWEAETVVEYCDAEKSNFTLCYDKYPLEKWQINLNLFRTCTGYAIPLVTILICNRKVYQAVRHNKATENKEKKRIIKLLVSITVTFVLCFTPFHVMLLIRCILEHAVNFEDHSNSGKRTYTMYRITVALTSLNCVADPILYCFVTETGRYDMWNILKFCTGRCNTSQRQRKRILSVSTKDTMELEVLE
Series [3] deals with GPR65 (Homo sapiens, UniProt Q8IYL9). Briefly: Split-luciferase cAMP reporter assay, GPR65. It counts as cell-based. The conditions noted are these: for inhibition of GPR65: receptors activated by protons or by BTB09089; for activity at GPR65: effect on proton response, cAMP. In outline: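 GPR65 was co-transfected with the GloSensor reporter into HEK293-T cells, which were then luciferin-loaded (4 mM, pH 8.4, 90 min, 37 °C). Test compound was applied in pH-adjusted HBSS/HEPES/MES buffer for 20 min at room temperature. The receptor was activated either by protons at pH 7.40 or by 30 μM reference agonist at pH 8.40. Luminescence was normalised to buffer basal. Data come from at least three assays, each at least in triplicate (≥16 measurements total).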
GPR65, sequence (Q8IYL9 whole entry): as the sequence (Q8IYL9 whole entry D153A) above, with A153D counted along it

Series [4] has as its target T1, GPR68 (Homo sapiens, UniProt Q15743). Briefly: Split-luciferase. The format is cell-based. The conditions noted are these: for stimulation of cAMP production by benzodiazepines: 10 μM, pH 6.50 or 7.40. In outline: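 HEK293-T cells were co-transfected with receptor and GloSensor 7A reporter and plated at least 6 h at 15,000 cells/well in 1% dialysed FBS DMEM. Cells were loaded with 4 mM luciferin in drug buffer, pH 8.4, for 90 min at 37 °C; luciferin was then removed. Proton concentration-responses ran without and with rising test compound levels premixed in pH-adjusted HBSS/HEPES/MES (TAPS at high pH; BSA for some). Plates stood 20 min at room temperature before luminescence reading. Data were fitted to an allosteric operational model, with proton pEC50 as pKA.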
A general note: cAMP levels reflect the balance of adenylyl cyclase and phosphodiesterase activity.

The subject of series [5] is phosphodiesterases. Kind of series: Phosphodiesterase inhibition.
In series [6] the test system is control HEK293 T cells. Briefly: cAMP reporter assay at control HEK293 T cells. The format is cell-based, human. Summed up:
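Control HEK293-T cells were run in the GloSensor cAMP format: luciferin loading at 4 mM, pH 8.4, 90 min, 37 °C, then removal. Test compound in pH-adjusted HBSS/HEPES/MES buffer was applied for 20 min at room temperature before luminescence reading. Results are normalised fold of basal from at least three assays, each at least in triplicate (≥16 measurements).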

Series [7] has as its system wild-type and GPR68 KO mice. Kind of series: Fear conditioning. The format is in vivo.
Series [8] deals with T1, GPR68. Kind of series: Calcium mobilization assay. It counts as cell-based. The following applies: 10 μM, GPR68 wild-type. Summed up: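 HEK293-T cells were transfected, plated overnight in DMEM with 1% dialysed FBS at 15,000 cells/well, then loaded 60 min at 37 °C (5% CO2) with Fluo-4 Direct dye in drug buffer containing 2.5 mM probenecid, pH 8.0. Test compound was added first (10 μM final before the pH addition), followed by 10 min reading. pH solutions (HBSS, 7 mM each HEPES/HEPPS/MES, NaOH-adjusted) were then added. Fluorescence was read 1/s for 4 min and expressed as fold of basal; n=3.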
For orientation: Calcium assays in cells follow changes in intracellular calcium, usually with a dye or a luminescent sensor.

For series [9], the target named is GPR4 (Homo sapiens, UniProt P46093). Kind of series: Split-luciferase cAMP reporter assay, GPR4. The format is cell-based. The conditions noted are these: effect on proton response. In outline: as §1
GPR4, sequence (P46093 whole entry): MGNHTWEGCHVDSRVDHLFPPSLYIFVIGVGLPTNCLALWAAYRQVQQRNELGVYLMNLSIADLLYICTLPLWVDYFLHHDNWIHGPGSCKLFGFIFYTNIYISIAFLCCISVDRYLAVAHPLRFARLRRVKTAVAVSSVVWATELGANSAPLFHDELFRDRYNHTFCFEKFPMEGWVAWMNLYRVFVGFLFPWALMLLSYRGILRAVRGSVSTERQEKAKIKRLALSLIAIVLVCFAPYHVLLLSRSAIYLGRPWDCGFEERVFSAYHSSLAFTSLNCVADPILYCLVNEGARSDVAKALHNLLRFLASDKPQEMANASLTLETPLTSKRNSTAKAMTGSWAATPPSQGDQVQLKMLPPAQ
The subject of series [10] is PKA and MAP kinase pathways. The format is cell-based, human. The conditions noted are these: 50 μM, 10 min, GPR68-expressing HEK293 cells.
Series [11] relates to GABAA receptor. Kind of series: Radioligand binding profiling. In outline:
(§2)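 Membranes came from animal brain tissue, stable cell lines or transiently transfected HEK293-T cells. Competition binding used a fixed radioligand concentration, incubated in the dark at 22 °C, and was ended by vacuum filtration onto GF/B filters, followed by beta counting. Values are mean pKi (n=2–4).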

The conditions of series [12]: cited from earlier work.
For series [13], the target named is T1, GPR68. Briefly: Yeast growth assay, GPR68 paired with chimeric Gq yeast. The conditions noted are these: library screen at 10 μM. It counts as cell-based. Summed up:
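Yeast with receptor were diluted in SD-His-Ura medium to OD600 0.02 final. Test compound was 10 μM final, in triplicate, with 3-amino-1,2,4-triazole (pH 5.4) at a level set by titration without ligand. Growth ran at 30 °C for 2–5 days. Cells were resuspended and read at OD600. % growth stimulation = […], given as mean ± SEM of three wells.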

Series [14] has as its target T1, GPR68. Kind of series: PI hydrolysis assay in GPR68-transfected HEK293-T cells. The format is cell-based. The conditions noted are these: 10 μM, under equilibrium. Summed up: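 Transfected HEK293-T cells (24 h) were plated in 10% FBS DMEM. After 5 h they were labelled overnight with 3H-inositol (1 μCi/well) in inositol-free DMEM with 5% dialysed FBS. Cells were washed with HBSS, 10 mM HEPES, 10 mM MES, 20 mM LiCl, pH 8.4. pH-adjusted solutions containing 20 mM LiCl and 10 μM test compound were applied for 20 min. Extraction used 50 mM ice-cold formic acid, 4 °C for 30 min; extracts were bead-captured (4 °C, 30 min) and counted as cpm; n=3.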

The target in series [15] is 5-HT2B (Homo sapiens, UniProt P41595). Kind of series: Radioligand binding profiling. The conditions noted are these: profiling against 58 GPCRs, ion channels, and transporters. In outline:
as §2

The target in series [16] is A2A receptor (Homo sapiens, UniProt P29274). Briefly: Radioligand binding profiling. The conditions noted are these: profiling against 58 GPCRs, ion channels, and transporters. In outline: as §2
A2A receptor, sequence (P29274 whole entry): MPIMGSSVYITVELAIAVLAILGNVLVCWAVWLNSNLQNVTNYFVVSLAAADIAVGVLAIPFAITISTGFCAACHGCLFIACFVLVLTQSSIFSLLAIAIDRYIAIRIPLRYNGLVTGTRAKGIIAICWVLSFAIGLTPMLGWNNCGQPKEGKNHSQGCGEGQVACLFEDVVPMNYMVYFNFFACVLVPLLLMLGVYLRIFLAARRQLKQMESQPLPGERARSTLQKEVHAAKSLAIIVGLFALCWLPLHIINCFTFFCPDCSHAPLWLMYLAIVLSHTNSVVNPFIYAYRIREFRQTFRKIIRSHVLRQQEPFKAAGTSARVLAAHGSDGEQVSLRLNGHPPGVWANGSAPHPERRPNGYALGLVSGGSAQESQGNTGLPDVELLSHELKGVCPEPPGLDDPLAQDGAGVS
The mark [17] stands for this setting: cAMP production, proton as agonist.

T1 sequence (Q15743 whole entry): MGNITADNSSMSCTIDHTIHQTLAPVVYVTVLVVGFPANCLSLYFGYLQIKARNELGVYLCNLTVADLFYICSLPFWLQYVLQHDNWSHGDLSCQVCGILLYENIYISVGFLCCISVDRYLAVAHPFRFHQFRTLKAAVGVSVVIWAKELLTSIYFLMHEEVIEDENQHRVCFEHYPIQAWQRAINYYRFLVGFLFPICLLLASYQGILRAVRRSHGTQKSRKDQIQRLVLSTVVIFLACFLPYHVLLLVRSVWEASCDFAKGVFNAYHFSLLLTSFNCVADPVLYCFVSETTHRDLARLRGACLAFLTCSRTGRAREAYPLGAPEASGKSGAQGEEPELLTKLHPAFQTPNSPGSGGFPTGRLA
5-HT2B, sequence (P41595 whole entry): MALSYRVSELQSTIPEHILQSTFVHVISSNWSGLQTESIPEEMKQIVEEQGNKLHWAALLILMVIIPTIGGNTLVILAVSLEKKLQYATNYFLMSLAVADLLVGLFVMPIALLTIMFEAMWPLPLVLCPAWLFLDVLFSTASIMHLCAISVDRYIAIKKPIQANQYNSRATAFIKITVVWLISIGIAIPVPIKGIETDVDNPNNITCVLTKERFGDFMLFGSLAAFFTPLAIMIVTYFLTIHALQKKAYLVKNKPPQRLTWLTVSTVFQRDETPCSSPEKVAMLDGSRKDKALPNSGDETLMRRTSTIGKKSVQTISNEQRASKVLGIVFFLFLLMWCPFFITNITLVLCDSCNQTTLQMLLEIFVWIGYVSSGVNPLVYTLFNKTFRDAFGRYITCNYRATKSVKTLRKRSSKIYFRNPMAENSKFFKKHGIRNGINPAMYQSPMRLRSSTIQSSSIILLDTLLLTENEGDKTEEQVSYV

For `CN1N=C(SCc2ccc(Cl)cc2Cl)Sc2c1cnn(C)c2=O` [BTB09089, reference compound], the “effect of R187L, F242A, Y272A mutations on compound activity” value in series [1] was “reduced the activity”. Besides, in series [2], the “effect of D153A mutation on compound activity” value is “no effect”. For the same compound, in [3], the “agonist activity at GPR65 (qualitative)” value is “weak agonist activity”, the “mode of action at GPR65” value is recorded as “allosteric agonist” and the “potentiation of proton efficacy/activity at GPR65” value was “failed to potentiate”.

On to `Nc1nc(NCCc2ccccc2)nc(-c2ccccc2CO)n1` [C2], for which, in [4] (allosteric operational model, proton as agonist), the α-factor amounted to 22. In addition, the “leftward shift of proton response relative to ogerin” value in series [4] (cAMP production) is 3 fold.

`Nc1nc(NCCCc2ccccc2)nc(-c2ccccc2CO)n1` [C3]: the “allosteric effect (qualitative comparison)” value (“allosteric effect” for short) in series [4] (setting [17]) is “reduced allostery”.

As to `Nc1nc(NCCCCc2ccccc2)nc(-c2ccccc2CO)n1` [C4], the “allosteric effect” value in [4] (setting [17]) was “reduced allostery”.

Take `Nc1nc(-c2ccc(Cl)c(Cl)c2)c(-c2ccncc2)s1` [CGH2466]: the “allosteric effect” value in series [4] (setting [17]) is “much lower than that of ogerin”. Further, in series [4] (with phosphodiesterase inhibitor Ro 20-1724), the “GPR68 activity in the presence of Ro 20-1724” value was “minimal activity”. The phosphodiesterase inhibition entry in series [5] was “potent phosphodieseterase inhibitor”.

Turning to `OC1CCC(Nc2nc(-c3ccccc3)nc3[nH]ccc23)CC1` (centres unmarked) [SLV320], the phosphodiesterase inhibition result in [5] was “potent phosphodieseterase inhibitor”.

As to `O=C1CCc2cc(-c3csc(NC(=O)c4ccc(-c5ccccc5F)o4)n3)ccc2N1` [ZINC9468042], in series [3], the “inhibition of GPR65” value is recorded as “GPR65-specific inhibition”.

As to `COc1ccc(-c2csc(NC(=O)CSc3nc[nH]n3)n2)cc1OC` [ZINC13684400], in [1], the “effect of R187L, F242A, Y272A mutations on compound activity” value is “reduced the activity”. For the same compound, the “effect of D153A mutation on compound activity” value in [2] is “much reduced the activity”. In [6], the “activity at control cells” value is listed as “without measurable activity”. Moreover, in series [3], the “mode of action at GPR65” value was “allosteric agonist” and the “potentiation of proton efficacy/activity at GPR65” value is on record as “did not potentiate”. For the same compound, the “agonist activity at GPR65” value in [3] (pH 8.40) is on record as “over 2 fold of basal”.

With `Nc1nc(NCc2ccccc2)nc(-c2cccc(CO)c2)n1` [ZINC32547799], the learning and memory result in series [7] (wild-type mice) is given as “no measurable effect”. In addition, the “contextual and cue memory” value is given as “no effect” in series [7] (wild-type mice, 10 mg/kg) and “no effect” in series [7] (wild-type mice, 30 mg/kg). Also, the learning entry in [7] (wild-type mice, 10 mg/kg) was “no effect”; in [7] (wild-type mice, 30 mg/kg) it was “enhanced”. For the same compound, in series [8], the “effect on proton-mediated calcium release” value is “little effect”.

Regarding `O=C(Nc1nc(-c2ccc3c(c2)OCCO3)cs1)c1csnn1` [ZINC41613384], the “inhibition of GPR65” value in series [3] is “GPR65-specific inhibition”.

Regarding `Cc1nc(-c2ncccn2)sc1C(=O)O[C@@H](c1ccccc1)c1ccncc1` [ZINC62678696], in series [3], the “inhibition of GPR65” value is “GPR65-specific inhibition; also recorded: inhibited”.

Turning to `O=C1CN=C(c2ccccc2Cl)c2cc([N+](=O)[O-])ccc2N1` [clonazepam], the “stimulation of cAMP production by benzodiazepines” value (from here on “stimulation of cAMP production”) in series [4] is “stimulated cAMP production in a GPR68- and pH-dependent manner”.

Turning to `O=C1CN=C(c2ccccc2)c2cc(Cl)ccc2N1` [desmethyldiazepam], in [4], the “stimulation of cAMP production” value was “stimulated cAMP production in a GPR68- and pH-dependent manner”.

Turning to `O=C1Nc2ccc(Cl)cc2C(c2ccccc2Cl)=NC1O` (centres unmarked) [lorazepam], the “stimulation of cAMP production” value in series [4] is “stimulated cAMP production in a GPR68- and pH-dependent manner”. Besides, the “activity at GPR4” value in series [9] is “no activity”. Also, in series [10], the “activation of PKA and MAP kinase pathways” value is “activate”. For the same compound, in series [11], the “activity in panel of CNS targets” value is listed as “substantial activity”. Moreover, the “concentration in plasma during treatment” value in series [12] is reported as “micromolar”. Besides, in series [13], the “stimulation of yeast growth” value is “more than two-fold”. The “activity at GPR65” value in [3] is “no activity”.

Consider `O=C1CN=C(c2ccccc2F)c2cc(Cl)ccc2N1` [norfludiazepam], for which the “stimulation of cAMP production” value in series [4] was “stimulated cAMP production in a GPR68- and pH-dependent manner”.

Regarding `Nc1nc(NCc2ccccc2)nc(-c2ccccc2CO)n1` [ogerin], the memory retrieval result in series [7] (GPR68 KO mice, 10 mg/kg) is recorded as “no effect”. Also, in series [7] (WT mice, 10 mg/kg), the contextual-based fear memory result is “attenuated” and the cue-based memory entry was “without effects”. The “allosteric effect” value in [4] (setting [17]) was “much higher allosteric effect than lorazepam”. Besides, the “effect on proton activity in PI hydrolysis” value in series [14] is “slightly potentiated”. For the same compound, the “activity at GPR4” value in series [9] is listed as “minimal PAM activity”. Further, the “activation of PKA and MAP kinase pathways” value in series [10] is given as “activate”. For the same compound, the “affinity at 5-HT2B” value in [15] is recorded as “moderate affinity”. Besides, in [3], the “activity at GPR65” value was “minimal PAM activity”. Besides, in [16], the “affinity at A2A receptor” value was “moderate affinity”. Also, the “effect on proton-mediated calcium release” value in series [8] is recorded as “inhibited”.

With `CCCCNc1c(C(=O)OCC)c(C)nc2c1cnn2CC` [tracazolate], the phosphodiesterase inhibition result in series [5] is reported as “potent phosphodieseterase inhibitor”.
